This note sets out measurements from ChEMBL document CHEMBL1687829, “Evaluation of hepatotoxicity with off-label oral-treatment doses of voriconazole for invasive fungal infections” (Antimicrob Agents Chemother, 2011).

Data set [1] deals with Homo sapiens. The data set is described as follows: Toxicity in patient assessed as visual disturbance at 297.3 mg, po bid for 76.1 days. As to conditions: in vivo, 1826.4 h. Type of data set: organism-based. In outline: (§1)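 Retrospective chart review of the same cohort: adults on ≥7 days of oral voriconazole treatment, either fixed 200 mg twice daily (n = 25) or weight-based dosing (n = 84). Visual disturbances were taken from the medical records as a secondary adverse-event endpoint and given as number (%) of patients per group.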

The test system of data set [2] is Homo sapiens. In words: Hepatotoxicity in patient assessed as five times increase in baseline ALP level at 200 mg, po bid for 72 days. Type of data set: toxicity, organism-based. As to conditions: in vivo, 1728 h. The essentials: (§2)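 Retrospective cohort at one hospital, 2006–2008. Patients received ≥7 days of oral voriconazole treatment for possible, probable or proven invasive fungal infection, with baseline and follow-up liver enzymes available; prophylaxis use was excluded. Groups were fixed 200 mg twice daily (n = 25) or weight-based 4 mg/kg twice daily after day 1 (n = 84). Read-out was number (%) of patients with a value >5× baseline or >3× ULN.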

The test system of data set [3] is Homo sapiens. The data set is described as follows: Hepatotoxicity in patients assessed as three times increase in upper limit of normal bilirubin level at 297.3 mg, po bid for 76.1 days. Type of data set: toxicity, organism-based. As to conditions: in vivo, 1826.4 h. In outline: as §2
The subject of data set [4] is Homo sapiens. The data set is described as follows: Toxicity in patients assessed as adverse event at 200 mg, po bid for 72 days. As to conditions: in vivo, 1728 h. It counts as organism-based. The essentials:
(§3)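 Same retrospective cohort (fixed 200 mg twice daily, n = 25, versus weight-based oral dosing, n = 84; ≥7 days of treatment). The outcome was voriconazole discontinuation that the practitioner attributed to an adverse drug event, taken from the medical records. Counts and % per group were compared between groups.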

Data set [5] has as its system Homo sapiens. The data set is described as follows: Hepatotoxicity in patient assessed as five times increase in baseline AST level at 200 mg, po bid for 72 days. Type of data set: toxicity, organism-based. As to conditions: in vivo, 1728 h. In outline: as §2
Data set [6] has as its system Homo sapiens. In words: Hepatotoxicity in patients assessed as three times increase in upper limit of normal bilirubin level at 200 mg, po bid for 72 days. As to conditions: in vivo, 1728 h. Type of data set: toxicity, organism-based. The essentials: as §2
Data set [7] has as its system Homo sapiens. In words: Toxicity in patient assessed as visual disturbance at 200 mg, po bid for 72 days. The conditions noted are these: in vivo, 1728 h. Type of data set: organism-based. In outline:
as §1

The test system of data set [8] is Homo sapiens. In words: Hepatotoxicity in patient assessed as three times increase in upper limit of normal […] level at 297.3 mg, po bid for 76.1 days. It counts as toxicity, organism-based. As to conditions: in vivo, 1826.4 h. The essentials: as §2
Data set [9] deals with Homo sapiens. In words: Hepatotoxicity in patient assessed as three times increase in upper limit of normal AST level at 200 mg, po bid for 72 days. Type of data set: toxicity, organism-based. As to conditions: in vivo, 1728 h. In outline:
as §2

The test system of data set [10] is Homo sapiens. The data set is described as follows: Hepatotoxicity in patient assessed as three times increase in upper limit of normal […] level at 200 mg, po bid for 72 days. Type of data set: toxicity, organism-based. As to conditions: in vivo, 1728 h. The essentials: as §2
The test system of data set [11] is Homo sapiens. The data set is described as follows: Hepatotoxicity in patient assessed as five times increase in baseline […] level at 297.3 mg, po bid for 76.1 days. It counts as toxicity, organism-based. As to conditions: in vivo, 1826.4 h. In outline: as §2
Data set [12] concerns Homo sapiens. In words: Hepatotoxicity in patients assessed as five times increase in baseline bilirubin level at 200 mg, po bid for 72 days. The conditions noted are these: in vivo, 1728 h. It counts as toxicity, organism-based. In outline:
as §2

Data set [13] has as its system Homo sapiens. In words: Hepatotoxicity in patient assessed as five times increase in baseline ALT level at 200 mg, po bid for 72 days. Type of data set: toxicity, organism-based. As to conditions: in vivo, 1728 h. In outline: as §2
Data set [14] relates to Homo sapiens. The data set is described as follows: Hepatotoxicity in patient assessed as three times increase in upper limit of normal AST level at 297.3 mg, po bid for 76.1 days. Type of data set: toxicity, organism-based. The conditions noted are these: in vivo, 1826.4 h. The essentials:
as §2

Data set [15] concerns Homo sapiens. The data set is described as follows: Hepatotoxicity in patient assessed as three times increase in upper limit of normal ALT level at 200 mg, po bid for 72 days. Type of data set: toxicity, organism-based. The conditions noted are these: in vivo, 1728 h. The essentials:
as §2

Data set [16] has as its system Homo sapiens. The data set is described as follows: Hepatotoxicity in patients assessed as five times increase in baseline bilirubin level at 297.3 mg, po bid for 76.1 days. Type of data set: toxicity, organism-based. As to conditions: in vivo, 1826.4 h. The essentials: as §2
The subject of data set [17] is Homo sapiens. In words: Toxicity in patients assessed as adverse event at 297.3 mg, po bid for 76.1 days. It counts as organism-based. As to conditions: in vivo, 1826.4 h. The essentials: as §3
The subject of data set [18] is Homo sapiens. In words: Hepatotoxicity in patient assessed as three times increase in upper limit of normal ALT level at 297.3 mg, po bid for 76.1 days. It counts as toxicity, organism-based. As to conditions: in vivo, 1826.4 h. In outline: as §2
The subject of data set [19] is Homo sapiens. The data set is described as follows: Hepatotoxicity in patient assessed as five times increase in baseline ALT level at 297.3 mg, po bid for 76.1 days. It counts as toxicity, organism-based. The conditions noted are these: in vivo, 1826.4 h. The essentials:
as §2

The test system of data set [20] is Homo sapiens. In words: Hepatotoxicity in patient assessed as five times increase in baseline AST level at 297.3 mg, po bid for 76.1 days. Type of data set: toxicity, organism-based. The conditions noted are these: in vivo, 1826.4 h. The essentials: as §2

Turning to `C[C@@H](c1ncncc1F)[C@](O)(Cn1cncn1)c1ccc(F)cc1F` [VORICONAZOLE], the Activity is recorded as 3.6% with Homo sapiens [1]; 4% in the data set on Homo sapiens [2]; 6% in the data set with Homo sapiens [3]; 0% in the data set on Homo sapiens [4]; 12% in the data set on Homo sapiens [5]; 16% in the data set with Homo sapiens [6]. Also, the Activity was determined as 4% in the data set on Homo sapiens [7]; 11.9% in the data set with Homo sapiens [8]; 16% in the data set with Homo sapiens [9]; 32% in the data set on Homo sapiens [10]; 3.6% in the data set on Homo sapiens [11]; 12% in the data set with Homo sapiens [12]. Also, the Activity was determined as 24% with Homo sapiens [13]; 20.2% with Homo sapiens [14]; 12% in the data set with Homo sapiens [15]; 3.6% in the data set with Homo sapiens [16]; 16.9% with Homo sapiens [17]; 15.5% in the data set on Homo sapiens [18]. Also, the Activity with Homo sapiens [19] was 13.1%; in the data set with Homo sapiens [20], 15.5%.
